Assay [1] relates to Cercospora beticola. The experiment in a line: Antifungal activity against Cercospora beticola assessed as inhibition of radial growth on potato dextrose. Format: functional, organism-based. The method, boiled down: (§1)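 Radial growth inhibition on potato dextrose or Czapek agar across 100-0.1 mg L-1. ED50 calculated for each compound.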
Assay [2] deals with Pyrenophora teres. The experiment in a line: Antifungal activity against Pyrenophora teres assessed as inhibition of radial growth on potato dextrose. Format: functional, organism-based.
Assay [3] relates to Bipolaris maydis. The experiment in a line: Antifungal activity against Cochliobolus heterostrophus assessed as inhibition of radial growth on potato dextrose. Format: functional, organism-based. The essentials: as §1
Assay [4] has as its system Botrytis cinerea. Kind of assay: Antifungal activity against Botryotinia fuckelianaassessed as inhibition of radial growth on potato dextrose. Format: functional, organism-based. The method, boiled down:
as §1

Assay [5] concerns Uromyces appendiculatus. Kind of assay: Fungicidal activity against Uromyces appendiculatus inoculated in Phaseolus vulgaris placed in growth room after 24 hr incubation assessed as direct protection after 6 to 10 days. Format: functional. The method, boiled down: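 Bean plants grown at 22 ± 1 °C, 80 ± 10% RH. Compound in acetone/water (1:4 v/v) with Tween 20 (0.4 mg mL-1) was sprayed on leaves until moist at 100 to 0.001 mg L-1. One day later leaves were inoculated with U. appendiculatus uredospores (1 × 10^5 spores mL-1), held 24 h at 22 ± 2 °C and 100% RH, then moved to the growth room. Scored at 6, 8 and 10 days as MIC.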

Assay [6] deals with Podosphaera fuliginea. Kind of assay: Fungicidal activity against Podosphaera fuliginea inoculated in […] placed in growth room after 24 hr incubation assessed as direct protection after 6 to 10 days. Format: functional.
Assay [7] relates to Oculimacula yallundae. Kind of assay: Antifungal activity against Oculimacula yallundae assessed as inhibition of radial growth on potato dextrose. The format is functional, organism-based. The essentials:
as §1

The test system of assay [8] is Fusarium graminearum. The experiment in a line: Antifungal activity against Fusarium graminearum assessed as inhibition of radial growth on potato dextrose. The format is functional, organism-based. The essentials:
as §1

The subject of assay [9] is Ustilago maydis. Kind of assay: Antifungal activity against Ustilago maydis assessed as inhibition of radial growth on potato dextrose. Format: functional, organism-based. To be noted: Mycosarcoma maydis.
Assay [10] has as its system Podosphaera fuliginea. The experiment in a line: Fungicidal activity against Podosphaera fuliginea inoculated in […] placed in growth room after 24 hr incubation assessed as disease cure after 24 hr of inoculation. Format: functional.
For assay [11], the system named is Uromyces appendiculatus. The experiment in a line: Fungicidal activity against Uromyces appendiculatus inoculated in Phaseolus vulgaris placed in growth room after 24 hr incubation assessed as disease cure after 24 hr of inoculation. Format: functional. The method, boiled down:
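Bean rust curative test with the same plants, spray formulation (acetone/water 1:4 with Tween 20), 100 to 0.001 mg L-1 range and U. appendiculatus inoculum (1 × 10^5 spores mL-1). Compound applied 24 h after inoculation. Read-out expressed as MIC.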

Each structure is given as a SMILES string. In brackets after ≈: the same amount, converted by molar mass.

Broadly, the EC50 is the concentration giving half of the maximal effect. In general, MIC refers to the lowest concentration found to suppress growth.

For `Clc1ccc(COCC(Cn2cncn2)c2ccc(Cl)cc2Cl)c(Cl)c1` (racemic), the concentration for a half-maximal effect (EC50) in assay [1] came out at 0.18 mg/L (≈ 0.417 µM); in assay [2] it was 0.35 mg/L (≈ 0.812 µM); in assay [3], 0.28 mg/L (≈ 0.649 µM); in assay [4], 1 mg/L (≈ 2.32 µM); in assay [7], 0.65 mg/L (≈ 1.51 µM); in assay [8] it was 12 mg/L (≈ 27.8 µM). The EC50 in assay [9] is 0.09 mg/L (≈ 0.209 µM). Further, the minimal inhibitory concentration (MIC) in assay [5] amounted to 30 mg/L (≈ 69.6 µM); in assay [6], 10 mg/L (≈ 23.2 µM).

On to `C#CCOCC(Cn1cncn1)c1ccc(Cl)cc1Cl` (stereo not given), for which the EC50 in [1] was 0.3 mg/L (≈ 0.967 µM); in [2], 1.4 mg/L (≈ 4.51 µM); in assay [4] it was 3.6 mg/L (≈ 11.6 µM); in assay [7], 0.5 mg/L (≈ 1.61 µM); in assay [8], 25 mg/L (≈ 80.6 µM); in assay [9], 0.5 mg/L (≈ 1.61 µM). For the same compound, the MIC in assay [5] was greater than 100 mg/L.

For the compound `OCCCOCC(Cn1cncn1)c1ccc(Cl)cc1Cl` (racemic), the EC50 is 1.7 mg/L (≈ 5.15 µM) in assay [1]; 8 mg/L (≈ 24.2 µM) in assay [2]; 1.3 mg/L (≈ 3.94 µM) in assay [3]; 70 mg/L (≈ 212 µM) in assay [4]; 2.5 mg/L (≈ 7.57 µM) in assay [7]; 75 mg/L (≈ 227 µM) in assay [8]. Moreover, the EC50 in assay [9] stood at 1 mg/L (≈ 3.03 µM). Moreover, the MIC in [5] is greater than 200 mg/L; in assay [6], greater than 100 mg/L.

Regarding `Clc1ccc(C(COCc2cccc(Oc3ccccc3)c2)Cn2cncn2)c(Cl)c1` (racemic), the concentration giving a half-maximal response (EC50) in assay [1] is 0.14 mg/L (≈ 0.308 µM); in assay [2] it was 0.85 mg/L (≈ 1.87 µM); in assay [3] it was 150 mg/L (≈ 330 µM); in [4] it was 8 mg/L (≈ 17.6 µM); in [7] it was 5 mg/L (≈ 11 µM); in assay [8] it was greater than 200 mg/L. Also, the 50% effective concentration (EC50) in assay [9] worked out at 0.16 mg/L (≈ 0.352 µM). Besides, the MIC in assay [5] was determined as 50 mg/L (≈ 110 µM); in assay [6] it was 12 mg/L (≈ 26.4 µM).

As to `Clc1ccc(C(COC/C=C/c2ccccc2)Cn2cncn2)c(Cl)c1` (racemic), the EC50 worked out at 0.2 mg/L (≈ 0.515 µM) in assay [1]; 0.47 mg/L (≈ 1.21 µM) in assay [2]; 0.18 mg/L (≈ 0.464 µM) in assay [3]; 3 mg/L (≈ 7.73 µM) in assay [4]; 1.3 mg/L (≈ 3.35 µM) in [7]; 40 mg/L (≈ 103 µM) in assay [8]. In addition, in assay [9], the EC50 was determined as 0.1 mg/L (≈ 0.258 µM). Also, the MIC worked out at 140 mg/L (≈ 361 µM) in [5] and 10 mg/L (≈ 25.8 µM) in assay [6].

As to `Clc1ccc(C(COCc2ccc(OCc3cccc(OCc4ccccc4)c3)cc2)Cn2cncn2)c(Cl)c1` (racemic), the EC50 was 0.9 mg/L (≈ 1.57 µM) in assay [1]; 1.3 mg/L (≈ 2.26 µM) in assay [2]; 25 mg/L (≈ 43.5 µM) in assay [4]; 1.8 mg/L (≈ 3.13 µM) in assay [7]; greater than 200 mg/L in assay [8]; 0.2 mg/L (≈ 0.348 µM) in assay [9]. The MIC in assay [5] is 140 mg/L (≈ 244 µM).

For the compound `CC(C)(C)c1ccc(COCC(Cn2cncn2)c2ccc(Cl)cc2Cl)cc1` (racemic), the EC50 in assay [1] came out at 0.28 mg/L (≈ 0.669 µM); in assay [2], 0.8 mg/L (≈ 1.91 µM); in assay [3] it was 0.4 mg/L (≈ 0.956 µM); in assay [4], 3.8 mg/L (≈ 9.08 µM); in assay [7], 1.2 mg/L (≈ 2.87 µM); in [8], 6.5 mg/L (≈ 15.5 µM). Besides, the concentration for a half-maximal effect (EC50) in assay [9] is 0.1 mg/L (≈ 0.239 µM). For the same compound, the MIC in assay [5] is 25 mg/L (≈ 59.8 µM); in [6], 10 mg/L (≈ 23.9 µM); in [10], 10 mg/L (≈ 23.9 µM).

With `Clc1ccc([C@H](COCc2ccccc2)Cn2cncn2)c(Cl)c1`, the EC50 in assay [1] is 0.16 mg/L (≈ 0.442 µM); in assay [2] it was 0.5 mg/L (≈ 1.38 µM); in [3], 0.25 mg/L (≈ 0.69 µM); in assay [4] it was 3 mg/L (≈ 8.28 µM); in assay [7], 0.41 mg/L (≈ 1.13 µM); in assay [8], 18 mg/L (≈ 49.7 µM). Also, in [9], the concentration for a half-maximal effect (EC50) was less than 0.1 mg/L. Besides, the results for the minimal inhibitory concentration (MIC) in assay [5] and in assay [6] were 50 mg/L (≈ 138 µM) and 80 mg/L (≈ 221 µM), respectively.

For the compound `Clc1ccc(C(COCc2ccc(OCc3ccc(OCc4ccccc4)cc3)cc2)Cn2cncn2)c(Cl)c1` (racemic), the EC50 in assay [1] is 0.18 mg/L (≈ 0.313 µM); in assay [2] it was 0.2 mg/L (≈ 0.348 µM); in [4] it was 100 mg/L (≈ 174 µM); in assay [7], 0.16 mg/L (≈ 0.278 µM); in [8], greater than 200 mg/L; in assay [9], 0.2 mg/L (≈ 0.348 µM). Moreover, the MIC in assay [5] was greater than 100 mg/L.

Take `COc1ccc(COCC(Cn2cncn2)c2ccc(Cl)cc2Cl)cc1` (racemic): the EC50 in assay [1] is 0.1 mg/L (≈ 0.255 µM); in [2], 0.45 mg/L (≈ 1.15 µM); in [3] it was 0.15 mg/L (≈ 0.382 µM); in assay [4], 1 mg/L (≈ 2.55 µM); in [7] it was 0.35 mg/L (≈ 0.892 µM); in assay [8] it was 10 mg/L (≈ 25.5 µM). Further, the EC50 in [9] was found to be 0.07 mg/L (≈ 0.178 µM). In addition, the MIC in [5] was 30 mg/L (≈ 76.5 µM); in [6], 35 mg/L (≈ 89.2 µM); in assay [11], 12 mg/L (≈ 30.6 µM).

In the case of `Clc1ccc(C(COCc2ccc(OCc3ccccc3)cc2)Cn2cncn2)c(Cl)c1` (racemic), the EC50 in [1] was 0.2 mg/L (≈ 0.427 µM); in [2], 0.22 mg/L (≈ 0.47 µM); in assay [3] it was 0.15 mg/L (≈ 0.32 µM); in assay [4], 3.5 mg/L (≈ 7.47 µM); in [7], 0.5 mg/L (≈ 1.07 µM); in assay [8], greater than 200 mg/L. Besides, the EC50 in assay [9] was found to be 0.14 mg/L (≈ 0.299 µM). In addition, the MIC in assay [5] was found to be 35 mg/L (≈ 74.7 µM); in assay [6] it was 10 mg/L (≈ 21.4 µM).

(Values after ChEMBL document CHEMBL3045489, “Synthesis, fungicidal activity, and QSAR of a series of 2-dichlorophenyl-3-triazolylpropyl ethers” (J Agric Food Chem, 2000).)
